Source: ChEMBL document CHEMBL1147553, “Betulinic acid and its derivatives as anti-angiogenic agents” (Bioorg Med Chem Lett, 2004)
Converted amounts (≈) assume the structure as drawn.

How the values were obtained:
ECV-304 = assay: Half-maximal cytotoxic concentration of compound against endothelial cell line ECV304; format: functional, cell-based; details: Homo sapiens
Summary of the method: (§1)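 Cells (10⁴) exposed in triplicate wells to 0.5–10 µg/mL compound from DMSO stock (final DMSO <0.1%). Cells grown in DMEM with L-glutamine, 25 mM HEPES, 10% FBS and antibiotics at 37 °C, 5% CO2. MTT read-out after 120 h. IC50 is the mean of three experiments. Specificity ratio is IC50 in tumor cell divided by IC50 in ECV304.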

[1] = Endothelial cell specificity of compound was determined as cytotoxicity on human tumor cell line PA-1 to that of endothelial cell; format: functional; summary of the method: as §1
[2] = Endothelial cell specificity of compound was determined as cytotoxicity on human tumor cell line A549 to that of endothelial cell; format: functional; summary of the method: as §1
[3] = Endothelial cell specificity of compound was determined as cytotoxicity on human tumor cell line L132 to that of endothelial cell; format: functional; summary of the method: as §1
[4] = Endothelial cell specificity of compound was determined as cytotoxicity on human tumor cell line DU145 to that of endothelial cell; format: functional; summary of the method: as §1

SMILES: CC(C)[C@@H]1CC[C@]2(C(=O)O)CC[C@]3(C)C(CCC4[C@@]5(C)CC/C(=N\Nc6ccc(F)cc6)C(C)(C)C5CC[C@]43C)C12 (stereo not given in full)
- IC50 (ECV-304): 0.35 µg/mL (≈ 0.62 µM)
- ECS ratio [1]: 1.4
- ECS ratio [2]: 20
- ECS ratio [3]: 11.1
- ECS ratio [4]: 3.7

SMILES: CC(C)[C@@H]1CC[C@]2(C(=O)O)CC[C@]3(C)C(CCC4[C@@]5(C)CC/C(=N\Nc6c(Cl)cc(Cl)cc6Cl)C(C)(C)C5CC[C@]43C)C12 (stereo not given in full)
- IC50 (ECV-304): 0.21 µg/mL (≈ 0.323 µM)
- ECS ratio [1]: 5.2
- ECS ratio [2]: 19
- ECS ratio [3]: 11.4
- ECS ratio [4]: 6.6

SMILES: CC(C)[C@@H]1CC[C@]2(C(=O)O)CC[C@]3(C)C(CCC4[C@@]5(C)CC(Br)[C@H](O)C(C)(C)C5CC[C@]43C)C12 (stereo not given in full)
- IC50 (ECV-304): 0.27 µg/mL (≈ 0.502 µM)
- ECS ratio [1]: 7.4
- ECS ratio [2]: 11.5
- ECS ratio [3]: 3.1
- ECS ratio [4]: 7

SMILES: CC(C)[C@@H]1CC[C@]2(C(=O)O)CC[C@]3(C)C(CCC4[C@@]5(C)CC/C(=N\NC(=O)c6ccccc6)C(C)(C)C5CC[C@]43C)C12 (stereo not given in full)
- IC50 (ECV-304): 0.39 µg/mL (≈ 0.678 µM)
- ECS ratio [1]: 4.3
- ECS ratio [2]: 27.7
- ECS ratio [3]: 1
- ECS ratio [4]: 7.7

SMILES: C=C(C)[C@@H]1CC[C@]2(C(=O)O)CC[C@]3(C)[C@H](CC[C@@H]4[C@@]5(C)CC[C@H](O)C(C)(C)[C@@H]5CC[C@]43C)[C@@H]12 [BETULINIC ACID]
- IC50 (ECV-304): 1.26 µg/mL (≈ 2.76 µM)
- ECS ratio [1]: 3.2
- ECS ratio [2]: 1.1
- ECS ratio [3]: 1
- ECS ratio [4]: 2.2

SMILES: C=C(C)[C@@H]1CC[C@]2(C(=O)O)CC[C@]3(C)[C@H](CC[C@@H]4[C@@]5(C)CCC(=O)C(C)(C)[C@@H]5CC[C@]43C)[C@@H]12 [BETUNOLIC ACID]
- IC50 (ECV-304): 0.28 µg/mL (≈ 0.616 µM)
- ECS ratio [1]: 9.2
- ECS ratio [2]: 9.8
- ECS ratio [3]: 3.2
- ECS ratio [4]: 14.2
